The structures appear in SMILES notation. Where only a bound is given, the exact number is not on record here.

Holding throughout (type): in vivo, Drosophila melanogaster
The subject of assay [1] is Tip60-RNAi knockdown Drosophila larvae. Particulars: oral in food; for Performance in rescuing locomotor defects (in words): compared to CTB.
Assay [2] concerns AD-associated APP Drosophila third-instar larvae. As to the kind of experiment: Larval locomotor assay in AD-associated APP model. The gist of the method:
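elavC155-Gal4/UAS-APP larvae (w1118 background), with parental crosses set on food containing the test compound in DMSO (final DMSO ≤0.01%) or DMSO alone, so larvae feed from hatching. Wandering third instars of either sex are rinsed in distilled water, placed on 2.5% agar over a 0.5 cm grid, and acclimated 1 min. Read-outs are speed (mm/s, video tracking) and head line crossings in 30 s. Analysis is one-way ANOVA with Dunnett's test.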

The subject of assay [3] is Tip60-RNAi-2 Drosophila larvae. The experiment in a line: Larval locomotor assay in second Tip60-RNAi line. The note with it: 100 uM, line crossing in 30 seconds. Put shortly: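 elavC155-Gal4 × UAS-Tip60 RNAi-2 progeny (w1118 background) are reared from hatching on food containing the test compound in DMSO (final DMSO ≤0.01%) or vehicle. Wandering third-instar larvae are rinsed and placed on a 2.5% agar plate over a 0.5 cm × 0.5 cm grid. After 1 min acclimation, head line crossings are counted over 30 s. Analysis is one-way ANOVA with Dunnett's comparisons.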

For `Cn1cc(C(=O)COc2ccccc2C(=O)Nc2ccc(Cl)c(C(F)(F)F)c2)cn1` [C1, N-[4-chloro-3-(trifluoromethyl)phenyl]-2-[2-(1-methyl-1H-pyrazol-4-yl)-2-oxoethoxy]benzamide], the “Performance in rescuing locomotor defects (in words)” value (shortened to “Performance”) in assay [1] is “low-performing”. For `COC(=O)CCC(=O)COc1ccccc1C(=O)Nc1ccc(Cl)c(C(F)(F)F)c1` [C2, Methyl 5-(2-{[4-chloro-3-(trifluoromethyl)phenyl]carbamoyl}phenoxy)-4-oxopentanoate], in assay [1], the “Performance” value is reported as “highest performers”. The “Sustained effects to complete the assay and reach the wall (in words)” value in assay [2] is given as “sustained effects”. The “Concentration significantly rescuing larval locomotor ability” value in assay [2] (oral in food) was at least 50 µM. The “Rescue of locomotor deficits (in words)” value in assay [3] was “rescued locomotor deficits”. For `O=C(Nc1ccc(Cl)c(C(F)(F)F)c1)c1ccccc1OCC(=O)N1CCNC1=O` [C4, N-[4-Chloro-3-(trifluoromethyl)phenyl]-2-[2-oxo-2-(2-oxo-1-imidazolidinyl)ethoxy]benzamide], the “Performance” value in assay [1] is recorded as “no effect”. For `CCOCCC(O)COc1ccccc1C(=O)Nc1ccc(Cl)c(C(F)(F)F)c1` (stereo not shown) [C5, N-[4-Chloro-3-(trifluoromethyl)phenyl]-2-(4-ethoxy-2-hydroxybutoxy)benzamide], the “Performance” value in assay [1] is “highest performers”. As to `CC(C)CNC(=O)COc1ccccc1C(=O)Nc1ccc(Cl)c(C(F)(F)F)c1` [C6, N-[4-Chloro-3-(trifluoromethyl)phenyl]-2-[2-(isobutylamino)-2-oxoethoxy]benzamide], the “Performance” value in assay [1] is given as “low-performing”. On to `O=C(Nc1ccc(Cl)c(C(F)(F)F)c1)c1ccccc1OCC(=O)C1CCOCC1` [C7, N-[4-Chloro-3-(trifluoromethyl)phenyl]-2-[2-oxo-2-(tetrahydro-2H-pyran-4-yl)ethoxy]benzamide], for which the “Performance” value in assay [1] is “low-performing”. Regarding `CNC(=O)NC(=O)COc1ccccc1C(=O)Nc1ccc(Cl)c(C(F)(F)F)c1` [C8, N-[4-Chloro-3-(trifluoromethyl)phenyl]-2-{2-[(methylcarbamoyl)amino]-2-oxoethoxy}benzamide], the “Performance” value in assay [1] is listed as “highest performers”. Regarding `COC(=O)CNC(=O)COc1ccccc1C(=O)Nc1ccc(Cl)c(C(F)(F)F)c1` [C9, Methyl N-[(2-{[4-chloro-3-(trifluoromethyl)phenyl]carbamoyl}phenoxy)acetyl]glycinate], the “Performance” value in assay [1] is on record as “low-performing”. On to `O=C(COc1ccccc1C(=O)Nc1ccc(Cl)c(C(F)(F)F)c1)NCC1CC1` [C10, N-[4-Chloro-3-(trifluoromethyl)phenyl]-2-{2-[(cyclopropylmethyl)amino]-2-oxoethoxy}benzamide], for which the “Performance” value in assay [1] is given as “low-performing”. Consider `CCOc1ccccc1C(=O)Nc1ccc(Cl)c(C(F)(F)F)c1` [CTB, N-[4-chloro-3-(trifluoromethyl)phenyl]-2-ethoxybenzamide, reference compound], for which, in assay [1] (10 to 100 μM), the “Rescue of locomotor ability (in words)” value is given as “significant rescue”.

For the origin of these results see publication PMC11978860 (Nature Communications, 2025).
